Measurements: paper PMC3947152 (European journal of nuclear medicine and molecular imaging, 2013)
Read-outs that look alike come from different tables or passages of the source.

Legend:
hNET = hNET (Homo sapiens, UniProt P23975); test: Competitive inhibition of ^123I-MIBG binding/uptake in C6-hNET cells; assay type: cell-based
How it was run: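 C6 cells stably transduced with hNET; triplicate samples of ~0.5×10^6 cells with ~3.7 kBq 123I-MIBG and 0.005–50 nmol unlabeled benzylguanidine competitor in 0.5 mL medium, 37 °C, 2 h. Cells collected by rapid filtration on glass microfiber filters, washed 3× with ice-cold Tris-buffered saline pH 7.4, gamma counted. Cell-bound activity plotted against competitor concentration; IC50 by least-squares fit.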

[1] = Lipophilicity: distribution coefficient between 1-octanol and PBS pH 7.4; assay type: physicochemical; settings: 1-octanol/PBS
How it was run: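 Octanol and PBS (pH 7.4) pre-equilibrated together for 24 h. Radiotracer (~11.1 kBq 18F; ~3.7 kBq 123I) added to the octanol/PBS pair, in triplicate, shaken 2 h at room temperature, then centrifuged 5 min at 2,000 rpm. Aliquots of each phase gamma counted; logD = log10(octanol counts/PBS counts).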

human serum protein = test: Plasma protein binding by ultrafiltration, human; assay type: in vitro ADME; settings: 37 °C, 0.5 h
How it was run: (§1)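 Radiotracer in 10 µL (~7.4 kBq 18F; ~3.7 kBq 123I) added to 190 µL human or mouse plasma, in triplicate, gently shaken 37 °C, 0.5 h. Ultrafiltration by centrifugation 10 min at 9,000 rpm. 20 µL of pre-filtration plasma (total) and 20 µL of ultrafiltrate (unbound) gamma counted; unbound fraction taken from ultrafiltrate relative to total.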

mouse serum protein = test: Plasma protein binding by ultrafiltration, mouse; assay type: in vitro ADME; settings: 37 °C, 0.5 h
How it was run: as §1

[2] = test system: C6-hNET and C6-WT xenografts; test: Biodistribution in animals bearing dual C6-hNET and C6-WT xenografts; assay type: in vivo, mice; settings: for % Injected Dose/g tissue, C6-WT: C6-WT xenograft; for % Injected Dose/g tissue, C6-hNET: C6-hNET xenograft
C6-hNET xenografts = test: PET imaging with ROI analysis of mice bearing C6-hNET and C6-WT xenografts; assay type: in vivo; settings: for PET image-based tumor-to-intestine signal ratio: C6-hNET xenograft
How it was run: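 Male athymic NCr-nu/nu mice (7–9 weeks) implanted subcutaneously with 5×10^6 C6-hNET cells (right shoulder) and 5×10^6 C6-WT cells (left shoulder) in medium/matrigel 1:1. Scanned at day 20 with tumors 150–350 mm³. Tail-vein injection of 3.7–11.1 MBq 18F tracer in saline. R4 microPET under 2% isoflurane, 10-min acquisitions at 1 h and 4 h p.i., 350–750 keV window. ROI maximum pixel values (%ID/mL) used; 5–7 animals per group.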

C6-hNET cells = test: In vitro uptake in hNET-transduced and wild-type C6 cells; assay type: cell-based, rat; settings: 2 h incubation at 37 °C
How it was run: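 Both C6-hNET and wild-type C6 cells grown in DMEM HG. 1.0×10^6 cells in 1.0 mL medium, in triplicate, shaken with radiotracer (~11.1 kBq 18F-labeled or ~3.7 kBq radioiodinated) at 37 °C for 2 h. Cells filtered on glass microfiber filters, washed 3× with ice-cold TBS pH 7.4, gamma counted as % added activity per 10^6 cells. Nonspecific uptake measured with 200 µM MIBG (final). 2–5 independent experiments.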

[3] = C6-hNET cells, ^123I-MIBG as radioligand, 37 °C, 2 h

Sequence of hNET (P23975 whole entry): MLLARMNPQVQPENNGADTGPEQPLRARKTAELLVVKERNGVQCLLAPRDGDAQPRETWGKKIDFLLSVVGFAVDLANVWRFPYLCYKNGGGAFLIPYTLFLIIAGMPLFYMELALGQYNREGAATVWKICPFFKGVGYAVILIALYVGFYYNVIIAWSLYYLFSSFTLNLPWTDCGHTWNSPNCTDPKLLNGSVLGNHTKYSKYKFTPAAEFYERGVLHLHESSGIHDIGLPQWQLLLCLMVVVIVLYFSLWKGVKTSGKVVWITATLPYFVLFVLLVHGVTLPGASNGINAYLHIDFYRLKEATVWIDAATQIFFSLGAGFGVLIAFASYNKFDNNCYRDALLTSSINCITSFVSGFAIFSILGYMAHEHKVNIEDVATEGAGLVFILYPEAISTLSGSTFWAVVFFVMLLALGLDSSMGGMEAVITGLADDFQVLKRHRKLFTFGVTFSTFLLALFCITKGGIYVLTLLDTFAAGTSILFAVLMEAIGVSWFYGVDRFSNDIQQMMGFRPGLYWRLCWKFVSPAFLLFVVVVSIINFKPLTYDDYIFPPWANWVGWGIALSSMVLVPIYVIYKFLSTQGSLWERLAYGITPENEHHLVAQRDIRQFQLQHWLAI

NC(N)=NCc1ccc(F)cc1 [PFBG]
IC50 (hNET; [3]): 9.8 ± 2.5 µM

N=C(N)NCc1cccc(I)c1 [^123I-MIBG, meta-iodobenzylguanidine]
logD at 2 h [1]: 0.42 ± 0.01
% unbound to human serum protein (human serum protein): 12.4±0.5 (n = 2) %
% unbound to mouse serum protein (mouse serum protein): 29.2±2.0 (n = 2) %
IC50 (hNET): 1.7 ± 0.6 µM
% Injected Dose/g tissue, Adrenals ([2]; 4 h p.i.): 7.34±2.63 %ID/g
% Injected Dose/g tissue, Blood ([2]; 4 h p.i.): 0.66±0.10 %ID/g
% Injected Dose/g tissue, Bone ([2]; 4 h p.i.): 0.71±0.10 %ID/g
% Injected Dose/g tissue, C6-WT ([2]; 4 h p.i.): 0.49±0.04 %ID/g
% Injected Dose/g tissue, C6-hNET ([2]; 4 h p.i.): 4.02±0.35 %ID/g
% Injected Dose/g tissue, Heart ([2]; 4 h p.i.): 2.10±0.14 %ID/g
% Injected Dose/g tissue, Intestinal contents (L) ([2]; 4 h p.i.): 2.25±0.29 %ID/g
% Injected Dose/g tissue, Intestinal contents (S) ([2]; 4 h p.i.): 5.24±0.46 %ID/g
% Injected Dose/g tissue, Intestinal wall (L) ([2]; 4 h p.i.): 2.96±0.74 %ID/g
% Injected Dose/g tissue, Intestinal wall (S) ([2]; 4 h p.i.): 3.67±1.05 %ID/g
% Injected Dose/g tissue, Kidneys ([2]; 4 h p.i.): 0.84±0.11 %ID/g
% Injected Dose/g tissue, Liver ([2]; 4 h p.i.): 2.27±0.18 %ID/g
% Injected Dose/g tissue, Lungs ([2]; 4 h p.i.): 2.84±0.38 %ID/g
% Injected Dose/g tissue, Muscle ([2]; 4 h p.i.): 0.95±0.13 %ID/g
% Injected Dose/g tissue, Pancreas ([2]; 4 h p.i.): 1.15±0.13 %ID/g
% Injected Dose/g tissue, Salivary glands ([2]; 4 h p.i.): 8.41±0.83 %ID/g
% Injected Dose/g tissue, Spleen ([2]; 4 h p.i.): 2.51±0.29 %ID/g
% Injected Dose/g tissue, Stomach ([2]; 4 h p.i.): 0.77±0.34 %ID/g

N=C(N)NCc1cccc(F)c1 [MFBG]
IC50 (hNET; [3]): 4.86 ± 0.59 µM

N=C(N)NCc1cccc([131I])c1 [[^124I]MIBG, meta-iodobenzylguanidine]
% Injected Dose/g tissue, Adrenals ([2]; 4 h p.i.): 13.9±1.7 %ID/g
% Injected Dose/g tissue, Adrenals ([2]; 24 h p.i.): 7.46±1.78 %ID/g
% Injected Dose/g tissue, Blood ([2]; 4 h p.i.): 0.76±0.15 %ID/g
% Injected Dose/g tissue, Blood ([2]; 24 h p.i.): 0.21±0.02 %ID/g
% Injected Dose/g tissue, Bone ([2]; 4 h p.i.): 2.56±0.27 %ID/g
% Injected Dose/g tissue, Bone ([2]; 24 h p.i.): 0.45±0.09 %ID/g
% Injected Dose/g tissue, C6-WT ([2]; 4 h p.i.): 1.27±0.10 %ID/g
% Injected Dose/g tissue, C6-WT ([2]; 24 h p.i.): 0.22±0.02 %ID/g
% Injected Dose/g tissue, C6-hNET ([2]; 24 h p.i.): 3.58±0.55 %ID/g
% Injected Dose/g tissue, Heart ([2]; 4 h p.i.): 19.6±2.5 %ID/g
% Injected Dose/g tissue, Heart ([2]; 24 h p.i.): 2.93±0.17 %ID/g
% Injected Dose/g tissue, Intestinal contents (L) ([2]; 4 h p.i.): 3.62±0.89 %ID/g
% Injected Dose/g tissue, Intestinal contents (L) ([2]; 24 h p.i.): 2.00±0.06 %ID/g
% Injected Dose/g tissue, Intestinal contents (S) ([2]; 4 h p.i.): 6.92±1.79 %ID/g
% Injected Dose/g tissue, Intestinal contents (S) ([2]; 24 h p.i.): 1.76±0.40 %ID/g
% Injected Dose/g tissue, Intestinal wall (L) ([2]; 4 h p.i.): 7.88±0.74 %ID/g
% Injected Dose/g tissue, Intestinal wall (L) ([2]; 24 h p.i.): 3.18±0.45 %ID/g
% Injected Dose/g tissue, Intestinal wall (S) ([2]; 4 h p.i.): 10.3±0.6 %ID/g
% Injected Dose/g tissue, Intestinal wall (S) ([2]; 24 h p.i.): 2.66±0.18 %ID/g
% Injected Dose/g tissue, Kidneys ([2]; 4 h p.i.): 2.09±0.10 %ID/g
% Injected Dose/g tissue, Kidneys ([2]; 24 h p.i.): 0.64±0.04 %ID/g
% Injected Dose/g tissue, Liver ([2]; 4 h p.i.): 5.42±0.44 %ID/g
% Injected Dose/g tissue, Liver ([2]; 24 h p.i.): 1.00±0.05 %ID/g
% Injected Dose/g tissue, Lungs ([2]; 4 h p.i.): 9.50±2.26 %ID/g
% Injected Dose/g tissue, Lungs ([2]; 24 h p.i.): 1.55±0.37 %ID/g
% Injected Dose/g tissue, Muscle ([2]; 4 h p.i.): 3.21±0.28 %ID/g
% Injected Dose/g tissue, Muscle ([2]; 24 h p.i.): 0.69±0.07 %ID/g
% Injected Dose/g tissue, Pancreas ([2]; 4 h p.i.): 3.48±0.31 %ID/g
% Injected Dose/g tissue, Pancreas ([2]; 24 h p.i.): 0.75±0.10 %ID/g
% Injected Dose/g tissue, Salivary glands ([2]; 4 h p.i.): 29.1±1.8 %ID/g
% Injected Dose/g tissue, Salivary glands ([2]; 24 h p.i.): 7.95±0.81 %ID/g
% Injected Dose/g tissue, Spleen ([2]; 4 h p.i.): 4.43±0.35 %ID/g
% Injected Dose/g tissue, Spleen ([2]; 24 h p.i.): 1.36±0.27 %ID/g
% Injected Dose/g tissue, Stomach ([2]; 4 h p.i.): 2.85±0.54 %ID/g
% Injected Dose/g tissue, Stomach ([2]; 24 h p.i.): 1.08±0.08 %ID/g

N=C(N)NCc1cccc(F)c1 [[^18F]MFBG] [meta-[^18F]fluorobenzylguanidine]
IC50 (hNET; [3]): 4.9 ± 0.6 µM

N=C(N)NCc1ccc(F)cc1 [[^18F]PFBG, para-[^18F]fluorobenzylguanidine]
IC50 (hNET; [3]): 9.8 ± 2.5 µM

N=C(N)NCc1cccc([18F])c1 [[^18F]MFBG] [meta-[^18F]fluorobenzylguanidine]
fold lower affinity to hNET compared to ^123I/[^124I]MIBG (hNET; from IC50 values in C6-hNET cells): 2.8 fold
fold higher accumulation in C6-hNET tumors than [^18F]PFBG (C6-hNET xenografts; 1 h p.i., in vivo): 1.6 fold
PET image-based tumor-to-intestine signal ratio (C6-hNET xenografts; 1 h post injection): 1.3±0.2
PET image-based tumor-to-intestine signal ratio (C6-hNET xenografts; 4 h post injection): 2.4±0.3
% Injected Dose/g tissue, Adrenals ([2]; 4 h p.i.): 5.56±2.34 %ID/g
% Injected Dose/g tissue, Blood ([2]; 4 h p.i.): 0.25±0.05 %ID/g
% Injected Dose/g tissue, Bone ([2]; 4 h p.i.): 0.89±0.16 %ID/g
% Injected Dose/g tissue, C6-WT ([2]; 4 h p.i.): 0.57±0.08 %ID/g
% Injected Dose/g tissue, C6-hNET ([2]; 4 h p.i.): 4.25±0.95 %ID/g
C6-hNET/tissue ratio, Blood ([2]; C6-hNET/Blood, 4 h p.i.): 17.1±4.4
C6-hNET/tissue ratio, Intestine wall (L) ([2]; C6-hNET/Intestine wall (L), 4 h p.i.): 1.8±0.7
C6-hNET/tissue ratio, Intestine wall (S) ([2]; C6-hNET/Intestine wall (S), 4 h p.i.): 1.9±0.4
C6-hNET/tissue ratio, Liver ([2]; C6-hNET/Liver, 4 h p.i.): 2.1±0.4
C6-hNET/tissue ratio, Muscle ([2]; C6-hNET/Muscle, 4 h p.i.): 6.8±0.9
C6-hNET/tissue ratio, Salivary gland ([2]; C6-hNET/Salivary gland, 4 h p.i.): 0.7±0.1
% Injected Dose/g tissue, Heart ([2]; 4 h p.i.): 2.21±0.66 %ID/g
% Injected Dose/g tissue, Intestinal contents (L) ([2]; 4 h p.i.): 1.26±0.23 %ID/g
% Injected Dose/g tissue, Intestinal contents (S) ([2]; 4 h p.i.): 1.36±0.11 %ID/g
% Injected Dose/g tissue, Intestinal wall (L) ([2]; 4 h p.i.): 1.72±0.52 %ID/g
% Injected Dose/g tissue, Intestinal wall (S) ([2]; 4 h p.i.): 2.16±0.26 %ID/g
% Injected Dose/g tissue, Kidneys ([2]; 4 h p.i.): 0.99±0.29 %ID/g
% Injected Dose/g tissue, Liver ([2]; 4 h p.i.): 2.05±0.30 %ID/g
% Injected Dose/g tissue, Lungs ([2]; 4 h p.i.): 1.30±0.20 %ID/g
% Injected Dose/g tissue, Muscle ([2]; 4 h p.i.): 0.62±0.09 %ID/g
% Injected Dose/g tissue, Pancreas ([2]; 4 h p.i.): 0.78±0.06 %ID/g
% Injected Dose/g tissue, Salivary glands ([2]; 4 h p.i.): 6.09±1.02 %ID/g
% Injected Dose/g tissue, Spleen ([2]; 4 h p.i.): 1.50±0.19 %ID/g
% Injected Dose/g tissue, Stomach ([2]; 4 h p.i.): 0.46±0.12 %ID/g

N=C(N)NCc1cccc(I)c1 [MIBG, meta-iodobenzylguanidine]
IC50 (hNET; [3]): 1.72 ± 0.58 µM

N=C(N)NCc1ccc([18F])cc1 [[^18F]PFBG, para-[^18F]fluorobenzylguanidine]
fold lower uptake in C6-hNET cells than that of ^123I/[^124I]MIBG (C6-hNET cells): 4 fold
PET image-based tumor-to-intestine signal ratio (C6-hNET xenografts; 1 h post injection): 0.4±0.1
PET image-based tumor-to-intestine signal ratio (C6-hNET xenografts; 4 h post injection): 1.5±0.3

N=C(N)NCc1ccc(I)cc1 [PIBG, para-iodobenzylguanidine]
IC50 (hNET; [3]): 7.2 ± 0.5 µM
